# mABHD4 FP: inhibits mouse alpha/beta hydrolase domain 4. purified mABHD4, FP-Rh probe fluorescence polarization. Q8VD66. actives 0.54% (n = 370,000). AID 720543. inhibition, % at 8.92 µM;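 active = inhibition exceeding the mean over every tested compound plus 3 SD, cut at about 30% in these data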;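 note: 0% = plate median of compound wells and 100% = S159A mutant with DMSO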
# Target sequence (Q8VD66 whole entry, looked up, the tested form may be a part): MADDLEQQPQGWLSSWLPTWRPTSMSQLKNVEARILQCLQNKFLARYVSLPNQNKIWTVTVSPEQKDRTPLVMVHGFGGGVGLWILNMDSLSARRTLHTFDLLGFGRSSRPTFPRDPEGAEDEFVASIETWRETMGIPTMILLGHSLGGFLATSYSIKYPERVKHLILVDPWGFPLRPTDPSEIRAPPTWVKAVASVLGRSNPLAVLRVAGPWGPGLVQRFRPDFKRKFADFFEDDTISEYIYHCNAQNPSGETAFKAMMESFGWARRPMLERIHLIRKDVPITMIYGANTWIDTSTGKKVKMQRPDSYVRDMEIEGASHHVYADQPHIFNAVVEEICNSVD
#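 assay system = mABHD4 protein | compound dosing = single nominal dose of 8.92 µM, 0.89% DMSO final | read-out basis = percent inhibition of probe binding, normalized to plate controls | schedule = Enzyme–compound pre-incubation 45 min, then probe 60 min, both 25 °C | detection = fluorescence polarization, excitation 525 nm, emission 598 nm, BODIPY TMR filters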
# rCAG RNA binder: r(CAG) repeat RNA binding; TO-PRO-1 dye displacement fluorescence; actives 1.3% (n = 370,000); inhibition, % at 3 µM;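 active = inhibition above the plate cutoff, the mean of all test compounds on that plate plus 3 SD, cut at about 35% in these data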;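 note: 0% = DMSO alone and 100% = 100 µM mitoxantrone as full dye displacement; higher means more dye released from RNA so lower well fluorescence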
# PRMT1 inh: inhibitors of human PRMT1; actives 1.3% (n = 370,000); recombinant PRMT1, activity-based probe fluorescence polarization; Q99873; inhibition, % at 2.79 µM;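 active = inhibition above about 21% made by adding two undisclosed values, limit read from the data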
# Target sequence (Q99873 whole entry, looked up): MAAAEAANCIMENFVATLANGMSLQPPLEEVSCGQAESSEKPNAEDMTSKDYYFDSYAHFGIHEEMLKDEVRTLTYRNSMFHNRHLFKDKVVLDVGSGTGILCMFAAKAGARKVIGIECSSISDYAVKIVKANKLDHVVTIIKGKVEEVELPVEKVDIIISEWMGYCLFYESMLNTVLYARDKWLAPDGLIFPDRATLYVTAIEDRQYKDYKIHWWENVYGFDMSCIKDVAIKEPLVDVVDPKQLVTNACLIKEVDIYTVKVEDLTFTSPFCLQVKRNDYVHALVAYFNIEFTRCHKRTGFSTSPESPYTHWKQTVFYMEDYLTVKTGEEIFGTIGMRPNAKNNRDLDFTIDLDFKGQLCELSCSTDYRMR
# SIAE inh: inhibitors of human sialic acid acetylesterase SIAE | Q9HAT2 | SIAE FP-Rh probe binding, fluorescence polarization | inhibition, % at 9.66 µM | actives 0.69% (n = 370,000);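 active = inhibition above a cutoff: mean of compounds within the control limits plus 3 SD of those, cut at about 17% in these data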;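 note: 0% = plate median of compound wells and 100% = probe without SIAE protein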
# TCR-CD3 inh: inhibitors of human TCR-CD3 interaction; TAMRA-labeled TCR probe fluorescence, biochemical; inhibition, % at 9.4 µM; actives 0.37% (n = 360,000); AID 651800; in the data active = inhibition above about 19%;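 note: recombinant mutant TCR 2C K166C tagged with TAMRA read by polarization; 0% = receptor in buffer alone and 100% = receptor with positive control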
# SIAE confirm: human SIAE inhibition, confirmation; SIAE FP-Rh activity-based probe, fluorescence polarization; shares compounds with SIAE inh; inhibition, % at 9.66 µM; actives 13% (n = 2,300);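 active = mean inhibition of the replicates above the hit cutoff set in the primary screen, cut at about 17% in these data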;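 note: 0% = SIAE with DMSO and probe and 100% = probe without SIAE; inhibitors lower polarization as more probe stays unbound to SIAE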
# The depositor's hits bear a star; x = not tested or not shown. Only some compounds are listed: those with a hit (about 3.3% of all), similar ones and a draw of the others.
SMILES,mABHD4 FP,rCAG RNA binder,PRMT1 inh,SIAE inh,TCR-CD3 inh,SIAE confirm
CNc1nnc(CSc2nc(C)cc(C)n2)s1,5.4,0.4,0.4,27.3*,4.7,8.6
COc1ccc(NC(=O)CSc2ccc(-c3ccco3)nn2)cc1OC,2.0,8.0,12.4,18.5*,1.6,-2.0
COC(=O)[C@@]1(C(C)C)N=C(c2cc(OC)c(OC)c(OC)c2)[C@]2(O1)C(=O)N(Cc1cn(-c3ccccc3)nn1)c1cccc(Cl)c12,1.1,9.0,-1.0,2.1,x,x
O=C(CSc1nncs1)Nc1ccc2[nH]c(=O)[nH]c2c1,0.2,0.0,-1.9,17.2*,7.6,2.1
COc1cccc(N(C(=O)c2ccco2)C(C(=O)NC2CCCC2)c2ccc(N(C)C)cc2)c1 (stereo unspecified),4.1,-4.3,0.9,3.2,5.3,x
CSCCC(NC(=O)COc1ccccc1)C(=O)N1CCN(c2ccccc2O)CC1 (stereo unspecified),2.4,-5.0,-3.7,17.8*,-3.7,6.6
O=C(CCC1CCCN(C(=O)c2cc(F)ccc2F)C1)N1CCN(c2ccccn2)CC1 (stereo unspecified),3.0,-0.2,-0.5,4.3,4.3,x
COc1ccc(C(=O)N(C)[C@H]2C[C@H]3c4[nH]c5cccc(-c6ccccc6)c5c4CCN3C[C@H]2[C@H](C)O)cc1,-0.8,11.6,4.6,-0.9,x,x
CC(=O)c1cccc(N(C(=O)c2ccco2)C(C(=O)NC2CCCCC2)c2ccc(C)o2)c1 (stereo unspecified),-1.1,-0.3,3.1,19.3*,-1.5,-7.8
Cn1ccnc1C(=O)O[C@@H]1CCC[C@@]2(C(=O)N(Cc3ccccc3)c3ccccc32)[C@H]1NC(=O)CCc1ccccc1,-1.3,3.6,-3.3,-5.1,x,x
COc1ccc(NC(=O)CSc2nncn2C)cc1OC,-6.1,-1.0,-0.3,32.6*,5.9,-0.1
CCOc1ccc(NC(=O)Nc2ccc3c(c2)N(C)C(=O)CS3)cc1,1.5,6.9,-0.6,17.9*,0.6,-1.3
CCCC1CCC2(CC1)CCC2OC(=O)Nc1ccc(C)cc1 (stereo unspecified),-10.7,x,-3.2,3.5,x,x
CN(c1ccccc1)S(=O)(=O)c1cccc(C(=O)NCCc2ccc(O)c(O)c2)c1,27.9,16.0,14.1,17.4*,-3.0,2.3
Cc1cccc(NC(=O)CN2CCN(C(=O)C(C)Oc3ccc(C#N)cc3)CC2)c1C (stereo unspecified),-1.2,-0.9,-4.9,20.1*,6.0,5.8
O=C(Nc1ccc([N+](=O)[O-])cc1)Nc1ccc(N2CCOCC2)c2nonc12,0.4,0.8,-9.4,19.4*,3.0,10.9
COC(=O)C1=C(C(C)=O)C(c2ccc(C(=O)OC)cc2)n2nnnc2N1 (stereo unspecified),13.5,0.0,0.2,23.1*,-3.2,-2.8
FC(F)(F)c1ccc2c(c1)NCC1CCCN21 (stereo unspecified),29.1,-2.4,2.1,17.6*,-1.8,2.5
O=C(O)CCc1n[nH]c(=S)[nH]c1=O,0.7,2.3,7.9,17.3*,-3.3,2.0
Nc1ccc2nc(-c3ccc(-c4nc5ccc(N)cc5[nH]4)cc3)[nH]c2c1,-19.1,12.4,-1.1,17.3*,-13.3,25.9*
O=C(Nc1ccccc1)c1ccc(-c2ccc([N+](=O)[O-])cc2)o1,-5.5,11.8,1.7,-6.5,7.3,x
CC(C)C(=O)N1CC[C@H]2[C@H](CCCN2Cc2cc(F)cc(F)c2)C1,-2.9,-1.9,0.0,3.4,x,x
Clc1ccc(-c2csc(N3CCCCCC3)n2)cc1,-13.8,-0.5,9.4,76.2*,-5.5,4.8
O=P(c1ccccc1)(c1ccccc1)C(O)c1ccncc1 (stereo unspecified),10.1,-1.9,6.0,23.6*,5.2,1.5
COc1ccc(O)c(/C=N/NC(=O)c2ccc(CSc3nc(C)cc(C)n3)cc2)c1,5.8,17.9,3.4,4.0,14.1,x
SMILES,mABHD4 FP,rCAG RNA binder,PRMT1 inh,SIAE inh,TCR-CD3 inh,SIAE confirm
CCN(CC)C(=O)CC[C@H]1CC[C@]2(CCCN(Cc3cccnc3)C2)O1,-0.9,2.0,0.3,14.8,x,x
COc1cccc(CNC(=O)c2cccc(NC(=O)C3=C(C)OCCS3)c2)c1,-10.6,-0.6,1.4,20.7*,-8.5,-4.0
COc1ccc(OC)c(S(=O)(=O)N2CCC(C(=O)N3CCN(C4CCCCC4)CC3)CC2)c1,5.8,0.3,0.0,3.3,x,x
COc1ccc(NC(=O)Nc2ccc3c(c2)N(C)C(=O)CS3)cc1Cl,9.6,11.2,-3.2,26.7*,-2.3,-2.6
Cc1ccc(CNC(=O)OC(C)(C)C)c(/C=C/S(=O)(=O)NCc2ccc(F)cc2)c1,-10.1,-2.3,-7.1,-1.4,x,x
CC1(C)CC(=O)C2=C(C1)N(c1ccc(F)cc1)C(N)=C(C#N)C2c1cccs1 (stereo unspecified),-6.2,6.6,0.2,30.8*,-5.1,-4.5
Cc1cc(=O)oc2c(CN3CCCC3)c(O)c(Cl)cc12,19.1,24.4,6.8,-4.1,2.9,x
COc1cc(CN2CCNC(=O)C2CC(=O)NCCCN2CCOCC2)cc(OC)c1 (stereo unspecified),7.7,5.1,3.6,2.2,-7.7,x
CCCCCCCCN1C(=O)[C@@H](CC(=O)NCc2ccccc2)C[C@@]2(C(=O)OC)C1=C[C@H](C1CCCC1)O[C@@H]2C,1.6,3.0,4.2,-9.4,5.0,x
COc1ccc(C(CC(=O)O)NC(=O)COc2ccc(C)cc2)cc1OC (stereo unspecified),-4.3,2.6,2.6,19.1*,-6.5,-8.6
O=C(N/N=C/c1ccc(O)cc1O)c1ccc(NC(=O)C2CCCCC2)cc1,11.8,10.6,1.7,26.0*,12.2,2.8
CCOC(=O)N1CCN(C(=O)C[C@H]2C[C@@]3(C(=O)OC)C(=C[C@H](COCc4ccccc4)O[C@@H]3C)N(Cc3ccccc3)C2=O)CC1,-3.0,1.7,-6.3,2.5,x,x
CC(C)n1nnnc1C1(C)CCCCC(=O)N1Cc1cccc(C(F)(F)F)c1 (stereo unspecified),-7.1,1.1,-1.3,0.0,x,x
Oc1cccc(C=Nc2cccc3ccccc23)c1O,52.6*,15.9,38.3*,20.2*,1.8,14.5
O=C(Cc1cccs1)NCCN1CCOCC1,-2.9,2.3,-1.7,22.3*,2.4,1.1
CSCCCNC(=O)c1oc(=O)c2ccccc2c1-c1ccc(C)cc1,-6.1,-1.7,0.0,-0.5,x,x
CN1CCc2c(sc3c2C(=O)NC(c2ccccc2)N3)C1 (stereo unspecified),4.7,-3.4,9.4,-14.4,-9.1,x
COc1ccc(-c2cc(C(F)(F)F)nc(N3CCCCC3)n2)cc1OC,2.5,-0.7,0.9,19.0*,5.5,-4.3
CCOc1cc(C(N)=O)cc(Cl)c1OCC,-1.6,-3.2,-3.5,17.2*,0.1,1.5
Cc1ccc(-c2csc(N/N=C/c3ccco3)n2)c(C)c1,10.5,9.5,3.5,18.5*,5.7,3.1
COCCn1c(CCC(=O)O)ccc1-c1cccs1,-2.0,0.8,4.1,6.1,6.0,x
O=C(NC(=S)Nc1cccc(NC(=O)c2ccccc2)c1)c1cccc([N+](=O)[O-])c1,-7.1,7.0,-0.2,62.9*,-5.2,-16.4
Cc1nn(CC(=O)N2CCN(S(=O)(=O)c3ccccc3)CC2)c(C)c1[N+](=O)[O-],-0.6,0.7,-3.7,17.7*,5.0,1.6
N/C(=N\OC(=O)Cc1ccc(Cl)cc1)c1ccncc1,-4.4,-3.9,-5.5,-2.9,7.0,x
